Legend:
[1] = system: Plasmodium falciparum; assay: Antimalarial activity against chloroquine-sensitive Plasmodium falciparum D6 after 72 hrs by fluorescence based method; format: functional, organism-based; conditions: D6, 72 h
Summary of the method: (§1)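 Asynchronous parasite cultures diluted with uninfected erythrocytes in RPMI-1640 plus 0.5% Albumax II to 0.2% parasitemia, 2% hematocrit. Drugs diluted from 10 mM DMSO stock, final 0 to 10^-4 M, triplicate wells. After 72 h under standard culture conditions, read by SYBR Green I fluorescence (ex 497, em 520 nm). IC50 from nonlinear regression of fluorescence vs log[drug].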

[2] = system: Plasmodium falciparum; assay: Antimalarial activity against chloroquine-resistant Plasmodium falciparum Dd2 after 72 hrs by fluorescence based method; format: functional, organism-based; conditions: Dd2, 72 h; summary of the method: as §1
[3] = Therapeutic index, ratio of IC50 for C57B1/6J mice (Mus musculus) splenic lymphocyte to IC50 for chloroquine-sensitive Plasmodium falciparum D6; conditions: read-out: TI
[4] = Therapeutic index, ratio of IC50 for C57B1/6J mice (Mus musculus) splenic lymphocyte to IC50 for chloroquine-resistant Plasmodium falciparum Dd2; conditions: read-out: TI

CN(CCCNc1ccnc2cc(Cl)ccc12)CCCN1c2ccccc2CCc2ccccc21
IC50 [1]: 3 nM | IC50 [2]: 5 nM

O=C(CNCCNc1ccnc2cc(Cl)ccc12)N(Cc1ccccc1)Cc1ccccc1
IC50 [1]: 14 nM | IC50 [2]: 16 nM

Clc1ccc2c(NCCNCCCN(Cc3ccccc3)Cc3ccccc3)ccnc2c1
IC50 [1]: 7 nM | IC50 [2]: 16 nM

O=C(CNCCNc1ccnc2cc(Cl)ccc12)N(c1ccccc1)c1ccccc1
IC50 [1]: 5 nM | IC50 [2]: 13 nM | selectivity ratio [3]: 12000 | selectivity ratio [4]: 4800

O=C(CN(CCNc1ccnc2cc(Cl)ccc12)CC(=O)N(c1ccccc1)c1ccccc1)N(c1ccccc1)c1ccccc1
IC50 [1]: 30 nM | IC50 [2]: 52 nM

Clc1ccc2c(NCCCNCCCCN(Cc3ccccc3)Cc3ccccc3)ccnc2c1
IC50 [1]: 8 nM | IC50 [2]: 11 nM

Clc1ccc2c(NCCN(CCN(Cc3ccccc3)Cc3ccccc3)CCN(Cc3ccccc3)Cc3ccccc3)ccnc2c1
IC50 [1]: 2 nM | IC50 [2]: 5 nM

O=C(CN1CCN(c2ccnc3cc(Cl)ccc23)CC1)N(c1ccccc1)c1ccccc1
IC50 [1]: 49 nM | IC50 [2]: 101 nM

Clc1ccc2c(NCCCNCCCN(Cc3ccccc3)Cc3ccccc3)ccnc2c1
IC50 [1]: 23 nM | IC50 [2]: 34 nM

Clc1ccc2c(NCCCNCCN(c3ccccc3)c3ccccc3)ccnc2c1
IC50 [1]: 26 nM | IC50 [2]: 27 nM

Clc1ccc2c(NCCCNCCN(Cc3ccccc3)Cc3ccccc3)ccnc2c1
IC50 [1]: 2 nM | IC50 [2]: 6 nM

Clc1ccc2c(NCCNCCN(Cc3ccccc3)Cc3ccccc3)ccnc2c1
IC50 [1]: 10 nM | IC50 [2]: 16 nM

Clc1ccc2c(N3CCN(CCN(Cc4ccccc4)Cc4ccccc4)CC3)ccnc2c1
IC50 [1]: 52 nM | IC50 [2]: 115 nM
